Data set [1] deals with Human immunodeficiency virus 1. The experiment in a line: Antiviral activity against on HIV1 3b infected C8166 cells assessed as syncytial cell formation after 3 days. The class given is functional, organism-based. The note with it: Human immunodeficiency virus 1, 3b, C8166, 72 h. Put shortly:
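C8166 cells (8 × 10^5/mL) seeded with serial concentrations of compound, then infected with HIV-1 IIIB at 1300 TCID50/well; 3 days at 37 °C, 5% CO2. Syncytia (multinucleated giant cells) counted per well under inverted microscope; percent inhibition of syncytium formation versus untreated infected controls gives EC50.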

Data set [2] can be described thus: Cytotoxicity against C8166 cells by MTT method. The settings on record: human. In kind it is cell-based. The method, boiled down: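 Uninfected C8166 cells (4 × 10^5/mL) exposed to graded compound concentrations for 72 h at 37 °C, 5% CO2. Supernatant removed, MTT (5 mg/mL stock in PBS) added for 4 h, formazan dissolved in 50% DMF–20% SDS, absorbance read at 595/630 nm. CC50 (50% loss of viable cells) taken from dose-response curve.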

Data set [3] can be described thus: Selectivity index, ratio of CC50 for C8166 cells to IC50 for HIV1 infected C8166 cells. The class given is functional. Put shortly:
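Therapeutic index computed as CC50 (MTT viability of uninfected C8166, 72 h) divided by EC50 (inhibition of HIV-1 IIIB syncytium formation in C8166, 3 days), both run in parallel.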

As a reminder, the EC50 is the concentration at which the effect is half-maximal. One may read the CC50 as the concentration at which the toxic effect on the cells reaches its halfway point. A lower CC50 goes with harm at low concentration. For the compound `COc1cc(C(c2cc(OC)c3c(c2)OCO3)[C@@H]2COC(=O)[C@H]2C)cc2c1OCO2` [PEPEROMIN A], the EC50 in data set [1] was 5.3 µM. This compound also gave a CC50 in data set [2] of 43.2 µM. Besides, the “Ratio CC50/EC50” value in data set [3] turned out to be 8.2.

For `COc1cc([C@H]2O[C@H](c3cc(OC)c4c(c3)OCO4)[C@@H](COC(C)=O)[C@@H]2CO)cc(OC)c1O`, in data set [1], the EC50 came out at 49.8 µM. In data set [2], the midpoint of cytotoxicity, the CC50, lay at 229 µM. In addition, the “Ratio CC50/EC50” value in data set [3] is 4.6.

For the compound `COc1cc(C(c2cc(OC)c(OC)c(OC)c2)[C@@H]2COC(=O)[C@H]2C)cc(OC)c1OC` [PEPEROMIN C], the concentration giving a half-maximal response (EC50) in data set [1] was determined as 42.6 µM. Moreover, the midpoint of cytotoxicity in data set [2], the CC50, lay at 192 µM. Also, the “Ratio CC50/EC50” value in data set [3] amounted to 4.5.

`Cc1cn([C@H]2C[C@H](N=[N+]=[N-])[C@@H](CO)O2)c(=O)[nH]c1=O` [ZIDOVUDINE]: the EC50 in data set [1] stood at 0.017 µM. In data set [2], the CC50 is 4550 µM. In addition, the Ratio CC50/EC50 in data set [3] is over 100000.

In the case of `COc1cc([C@@H](c2cc(OC)c3c(c2)OCO3)[C@@H]2COC(=O)[C@H]2C)cc(OC)c1OC` [PEPEROMIN B], the EC50 in data set [1] amounted to 5.4 µM. For the same compound, it took 49.1 µM to reach half-maximal cytotoxicity in data set [2] (CC50). Further, the “Ratio CC50/EC50” value in data set [3] was 9.1.

In the case of `COc1cc(C(c2cc(OC)c(OC)c(OC)c2)C2COC(=O)C2C)cc(O)c1OC` (stereo not drawn), the EC50 in data set [1] stood at 27.3 µM. In data set [2], half-maximal cytotoxicity (CC50) was put at 140 µM. Moreover, the “Ratio CC50/EC50” value in data set [3] is listed as 5.1.

The record behind these values is ChEMBL document CHEMBL1142103, “Bioactive lignans from Peperomia heyneana” (J Nat Prod, 2007).
